From ChEMBL document CHEMBL4043132, “3-O-Substituted-3',4',5'-trimethoxyflavonols: Synthesis and cell-based evaluation as anti-prostate cancer agents” (Bioorg Med Chem, 2017) come the findings set out here.

Type in all cases: functional, cell-based
One assay relates to PC-3. The assay is described as follows: Antiproliferative activity against human PC3 cells after 3 days by WST-1 assay. The conditions noted are these: PC-3, 72 h. The procedure, abridged:
(§1)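 Cells from ATCC; PC-3 and LNCaP grown in RPMI-1640 and DU145 in EMEM, each with 10% FBS and 1% penicillin/streptomycin, 37 °C, 5% CO2. Seeded 3,200 cells/well and exposed for 3 days to at least five doses, with DMSO as vehicle control. WST-1 reagent added for 3 h at 37 °C, absorbance read at 430 nm. IC50 taken from a linear inhibition plot; mean ± SD of three independent experiments.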
For orientation: Tetrazolium assays rely on reduction of a dye to a coloured formazan, in cell work by metabolically active cells.

For another assay, the system named is DU-145. The assay is described as follows: Antiproliferative activity against human DU145 cells after 3 days by WST-1 assay. The settings on record: DU-145, 72 h. Summed up: as §1
A further assay has as its system LNCaP. Nature of the assay: Antiproliferative activity against human LNCAP cells after 3 days by WST-1 assay. The settings on record: 72 h. Summed up: as §1

Broadly, the IC50 is the concentration at which inhibition is half-maximal. The low end stands for greater potency in that assay, the high end for weaker potency in that assay.

As for `CCCOc1c(-c2cc(OC)c(OC)c(OC)c2)oc2ccccc2c1=O`, the 50% inhibitory concentration (IC50) in the assay with PC-3 stood at 11.8 µM; in the assay on DU-145, 2.8 µM; in the assay with LNCaP, 5.7 µM.
On the same counts, the results for `COc1cc(-c2oc3ccccc3c(=O)c2OC)cc(OC)c1OC` are 19.1 µM, over 50 µM and 24.7 µM.
For the compound `CCN(CC)CCCOc1c(-c2cc(OC)c(OC)c(OC)c2)oc2ccccc2c1=O`, the IC50 in the assay with PC-3 is 13.6 µM; in the assay on DU-145 it was over 50 µM; with LNCaP it was 37.6 µM.
As for `CCCC(C)Oc1c(-c2cc(OC)c(OC)c(OC)c2)oc2ccccc2c1=O` (stereo not given), the figures for the IC50 in the assay on PC-3, with DU-145 and with LNCaP were 49.3 µM, over 50 µM and 15.1 µM, respectively.
`O=c1c(O)c(-c2ccc(O)c(O)c2)oc2cc(O)ccc12` [FISETIN]: the IC50 with PC-3 was over 50 µM; in the assay on DU-145, over 50 µM; with LNCaP, 34.1 µM.
In the case of `CCCCN(CCCC)CCCOc1c(-c2cc(OC)c(OC)c(OC)c2)oc2ccccc2c1=O`, the figures for the IC50 in the assay on PC-3, in the assay on DU-145 and with LNCaP were 7.1 µM, 15.7 µM and 9 µM, respectively.
On the same counts, the results for `CCN(CC)CCCCCOc1c(-c2cc(OC)c(OC)c(OC)c2)oc2ccccc2c1=O` are 6.6 µM, 33.4 µM and 10 µM.
For `CCCCN(CCCC)CCCCOc1c(-c2cc(OC)c(OC)c(OC)c2)oc2ccccc2c1=O`, the IC50 amounted to 5.3 µM in the assay on PC-3, 15.3 µM in the assay on DU-145 and 7.8 µM with LNCaP.
For `COc1cc(-c2oc3ccccc3c(=O)c2OC(C)C)cc(OC)c1OC`, in that order: 21.2 µM, over 50 µM and 8.8 µM.
As for `CCCN(CCC)CCCCCOc1c(-c2cc(OC)c(OC)c(OC)c2)oc2ccccc2c1=O`, the 50% inhibitory concentration (IC50) is 2.6 µM in the assay with PC-3, 24.2 µM in the assay on DU-145 and 7.6 µM with LNCaP.
For `O=c1c(O)c(-c2ccc(O)c(O)c2)oc2cc(O)cc(O)c12` [QUERCETIN], the IC50 in the assay on PC-3 and in the assay on DU-145 was over 100 µM in each case.
Turning to `CCCCCCOc1c(-c2cc(OC)c(OC)c(OC)c2)oc2ccccc2c1=O`, the IC50 with PC-3 is 29.2 µM; in the assay with DU-145, over 50 µM; in the assay with LNCaP, 19.6 µM.
As for `CCCCOc1c(-c2cc(OC)c(OC)c(OC)c2)oc2ccccc2c1=O`, the IC50 in the assay with PC-3 is 12.8 µM; in the assay with DU-145, over 50 µM; in the assay with LNCaP, 8.9 µM.
Take `CCCN(CCC)CCCCOc1c(-c2cc(OC)c(OC)c(OC)c2)oc2ccccc2c1=O`: the IC50 in the assay on PC-3 was 11.6 µM; in the assay with DU-145, 35.8 µM; in the assay on LNCaP it was 16.8 µM.
In the case of `CCCN(CCC)CCCOc1c(-c2cc(OC)c(OC)c(OC)c2)oc2ccccc2c1=O`, the concentration for half-maximal inhibition (IC50) with PC-3 is 16.8 µM; in the assay on DU-145, over 50 µM; in the assay on LNCaP it was 17.9 µM.
On to `CCCCCOc1c(-c2cc(OC)c(OC)c(OC)c2)oc2ccccc2c1=O`, for which the IC50 is 22.2 µM in the assay with PC-3, over 50 µM in the assay with DU-145 and 15.4 µM in the assay on LNCaP.
For the compound `CCCCCN(CCCCC)CCCCCOc1c(-c2cc(OC)c(OC)c(OC)c2)oc2ccccc2c1=O`, the IC50 was determined as 9.6 µM in the assay with PC-3, 11.7 µM with DU-145 and 7.9 µM with LNCaP.
In the case of `CCCCCCCOc1c(-c2cc(OC)c(OC)c(OC)c2)oc2ccccc2c1=O`, the IC50 with PC-3, with DU-145 and with LNCaP was over 50 µM in each case.
With `CCC(C)Oc1c(-c2cc(OC)c(OC)c(OC)c2)oc2ccccc2c1=O` (stereo not given), the IC50 in the assay on PC-3 is 38.6 µM; in the assay with DU-145 it was over 50 µM; with LNCaP, 9.3 µM.
Take `CCN(CC)CCCCOc1c(-c2cc(OC)c(OC)c(OC)c2)oc2ccccc2c1=O`: the IC50 worked out at 13.7 µM in the assay on PC-3, 13.3 µM in the assay with DU-145 and 13.5 µM in the assay with LNCaP.
On to `CCCCN(CCCC)CCCCCOc1c(-c2cc(OC)c(OC)c(OC)c2)oc2ccccc2c1=O`, for which the concentration for half-maximal inhibition (IC50) in the assay with PC-3 was 6.8 µM; in the assay with DU-145, over 50 µM; with LNCaP it was 7.8 µM.
For `CCCCCN(CCCCC)CCCCOc1c(-c2cc(OC)c(OC)c(OC)c2)oc2ccccc2c1=O`, the IC50 was 7.9 µM in the assay on PC-3, 12.5 µM in the assay with DU-145 and 9.7 µM in the assay with LNCaP.
